From ChEMBL document CHEMBL1147403, “MexAB-OprM specific efflux pump inhibitors in Pseudomonas aeruginosa. Part 3: Optimization of potency in the pyridopyrimidine series through the application of a pharmacophore model” (2004)

Assays:
Assay type in all cases: functional
Pseudomonas aeruginosa [1] = test: Minimum inhibitory concentration against Pseudomonas aeruginosa in presence of LVFX substrate, (100% growth inhibition)
In short: (§1)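 Potentiation of levofloxacin (LVFX), a MexAB-OprM substrate, against P. aeruginosa PAM1723 (MexAB-OprM overexpressed; MexCD-OprJ and MexEF-OprN genetically disrupted). Value is the inhibitor concentration (µg/mL) giving 4-fold (MPC4) or 8-fold (MPC8) potentiation.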

Pseudomonas aeruginosa [2] = test: Minimum inhibitory concentration Pseudomonas aeruginosa in presence of LVFX substrate, (100% growth inhibition); in short: as §1
Rattus norvegicus = species on record: Rattus norvegicus; test: Serum protein binding of compound was evaluated using rat serum
Pseudomonas aeruginosa [3] = test: Minimum inhibitory concentration against Pseudomonas aeruginosa in presence of aztreonam substrate and with 0.125% human serum albumin, (100% growth inhibition)
In short: (§2)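 Potentiation of aztreonam, a MexAB-OprM substrate, against P. aeruginosa PAM1723 (MexAB-OprM overexpressed; MexCD-OprJ and MexEF-OprN genetically disrupted). Run without HSA and with 0.125% human serum albumin. Value is the inhibitor concentration (µg/mL) giving 8-fold potentiation (MPC8).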

Pseudomonas aeruginosa [4] = test: Intrinsic antibacterial activity against Pseudomonas aeruginosa
In short: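 Tested alone for antibacterial activity against P. aeruginosa PAM1723, a strain that overexpresses the MexAB-OprM pump and has MexCD-OprJ and MexEF-OprN genetically disrupted; MIC in µg/mL.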

Pseudomonas aeruginosa [5] = test: Minimum inhibitory concentration against Pseudomonas aeruginosa in presence of aztreonam substrate and with out human serum albumin, (100% growth inhibition); in short: as §2
Pseudomonas aeruginosa [6] = test: Minimum concentration of inhibitor required to reduce (potentiate) the activity of antibacterial drug aztreonam by 8-fold in absence of human serum using Pseudomonas aeruginosa, value reported is for 100% growth inhibition; in short: as §2

Row | SMILES | MIC (Pseudomonas aeruginosa [4]) | MPC8 (Pseudomonas aeruginosa [1]) | MPC4 (Pseudomonas aeruginosa [2]) | Binding (Rattus norvegicus) | MPC8 (Pseudomonas aeruginosa [3]) | MPC8 (Pseudomonas aeruginosa [5]) | MPC8 (Pseudomonas aeruginosa [6])
1 | CC(C)c1csc(CCc2ccn3c(=O)c(/C=C/C(=O)O)c(N4CCN(C)CC4)nc3c2)n1 | > 320 µg/mL | 32 µg/mL | 8 µg/mL | 67.8% | 32 µg/mL | 16 µg/mL | –
2 | CC(C)c1csc(CCc2ccn3c(=O)c(/C=C/c4nn[nH]n4)c(N4CCCC(O)C4)nc3c2)n1 (stereo not drawn) | > 320 µg/mL | 4 µg/mL | 0.5 µg/mL | – | 4 µg/mL | 4 µg/mL | –
3 | CC(C)c1csc(CCc2ccn3c(=O)c(/C=C/C(=O)O)c(N4CCCN(C)CC4)nc3c2)n1 | > 320 µg/mL | 128 µg/mL | 8 µg/mL | – | 128 µg/mL | 128 µg/mL | –
4 | CC(C)c1csc(CCc2ccn3c(=O)c(-c4nnn[nH]4)cnc3c2)n1 | > 320 µg/mL | >16 µg/mL | >16 µg/mL | 81.5% | 16 µg/mL | 16 µg/mL | –
5 | CC(C)Nc1nc2cc(CCc3nc(C(C)C)cs3)ccn2c(=O)c1/C=C/C(=O)O | > 320 µg/mL | 64 µg/mL | 8 µg/mL | 82.1% | 64 µg/mL | 64 µg/mL | –
6 | CC(C)c1csc(/C=C/c2cccc(NC(=O)Cc3ccccc3C(=O)O)c2)n1 | > 320 µg/mL | 2 µg/mL | 1 µg/mL | >98% | 16 µg/mL | 2 µg/mL | –
7 | CC(C)c1csc(CCc2ccn3c(=O)c(/C=C/C(=O)O)c(N4CCCC(N(C)C)C4)nc3c2)n1 (stereo not drawn) | > 320 µg/mL | 128 µg/mL | 8 µg/mL | – | 128 µg/mL | >128 µg/mL | –
8 | CC(C)c1csc(CCc2ccn3c(=O)c(CCC(=O)O)c(N4CCCC(O)C4)nc3c2)n1 (stereo not drawn) | > 320 µg/mL | >128 µg/mL | 32 µg/mL | – | – | >128 µg/mL | –
9 | CC(C)c1csc(CCc2ccn3c(=O)c(/C=C/C(=O)O)c(NCCc4ccncc4)nc3c2)n1 | > 320 µg/mL | 64 µg/mL | 8 µg/mL | – | 32 µg/mL | 16 µg/mL | –
10 | CC(C)c1csc(CCc2ccn3c(=O)c(/C=C/C(=O)O)c(N4CCC(OC(N)=O)CC4)nc3c2)n1 | > 320 µg/mL | 16 µg/mL | 2 µg/mL | – | 16 µg/mL | 16 µg/mL | –
11 | CC(C)c1csc(CCc2ccn3c(=O)c(/C=C/C(=O)O)c(N4CCC(O)C4)nc3c2)n1 (stereo not drawn) | > 320 µg/mL | 32 µg/mL | 4 µg/mL | – | 32 µg/mL | 32 µg/mL | –
12 | CC(C)c1csc(CCc2ccn3c(=O)c(/C=C/C(=O)O)c(N4CCCC4)nc3c2)n1 | > 320 µg/mL | 8 µg/mL | 2 µg/mL | – | 8 µg/mL | 8 µg/mL | –
13 | CC(C)c1csc(CCc2ccn3c(=O)c(/C=C/C(=O)O)c(N4CCC(O)CC4)nc3c2)n1 | > 320 µg/mL | 8 µg/mL | 1 µg/mL | – | 16 µg/mL | 16 µg/mL | –
14 | CC(C)c1csc(CCc2ccn3c(=O)c(/C=C/C(=O)O)c(N4CCCC(OC(N)=O)C4)nc3c2)n1 (stereo not drawn) | > 320 µg/mL | 8 µg/mL | 1 µg/mL | 91.2% | 16 µg/mL | 32 µg/mL | –
15 | CC(C)c1csc(CCc2ccn3c(=O)c(/C=C/C(=O)O)c(N4CCCC(O)C4)nc3c2)n1 (stereo not drawn) | > 320 µg/mL | 8 µg/mL | 0.5 µg/mL | 82.1% | 16 µg/mL | 8 µg/mL | –
16 | CC(C)c1csc(CCc2ccn3c(=O)c(/C=C/C(=O)O)c(N[C@H](CO)[C@@H](O)c4ccccc4)nc3c2)n1 (single isomer, unassigned) | > 320 µg/mL | 64 µg/mL | 8 µg/mL | – | 64 µg/mL | 64 µg/mL | –

Now from value to compound, other results behind:

Row | MIC (Pseudomonas aeruginosa [4]) | SMILES | MPC8 (Pseudomonas aeruginosa [1]) | MPC4 (Pseudomonas aeruginosa [2]) | Binding (Rattus norvegicus) | MPC8 (Pseudomonas aeruginosa [3]) | MPC8 (Pseudomonas aeruginosa [5]) | MPC8 (Pseudomonas aeruginosa [6])
17 | > 320 µg/mL | CC(C)c1csc(CCc2ccn3c(=O)c(/C=C/C(=O)O)c(N4CC[C@@H](N(C)C)C4)nc3c2)n1 | 128 µg/mL | 8 µg/mL | 69.3% | 64 µg/mL | 128 µg/mL | –
18 | > 320 µg/mL | CCC(CC)Nc1nc2cc(CCc3nc(C(C)C)cs3)ccn2c(=O)c1/C=C/C(=O)O | >128 µg/mL | 32 µg/mL | – | 128 µg/mL | 128 µg/mL | –
19 | > 320 µg/mL | CC(C)c1csc(CCc2ccn3c(=O)c(/C=C/C(=O)O)c(N4CCC(N(C)C)CC4)nc3c2)n1 | >128 µg/mL | 32 µg/mL | – | 128 µg/mL | 128 µg/mL | –
20 | > 320 µg/mL | CC(C)c1csc(CCc2ccn3c(=O)c(/C=C/C(=O)O)c(NCC4CCCCC4)nc3c2)n1 | >64 µg/mL | 8 µg/mL | – | >64 µg/mL | >64 µg/mL | –
21 | > 320 µg/mL | CC(C)c1csc(CCc2ccn3c(=O)c(/C=C/C(=O)O)c(N[C@H]4CC[C@H](O)CC4)nc3c2)n1 | >64 µg/mL | 16 µg/mL | – | >64 µg/mL | >64 µg/mL | –
22 | > 320 µg/mL | CC(C)c1csc(CCc2ccn3c(=O)c(/C=C/C(=O)O)c(N4CCOCC4)nc3c2)n1 | 16 µg/mL | 2 µg/mL | 92% | 32 µg/mL | 16 µg/mL | –
23 | > 320 µg/mL | CC(C)c1csc(CCc2ccn3c(=O)c(/C=C/C(=O)O)c(NCc4ccccn4)nc3c2)n1 | 128 µg/mL | 16 µg/mL | – | 32 µg/mL | 32 µg/mL | –
24 | > 320 µg/mL | CC(C)c1csc(CCc2ccn3c(=O)c(/C=C/C(=O)O)c(N4CCCC(CO)C4)nc3c2)n1 (stereo not drawn) | 16 µg/mL | 2 µg/mL | 91.5% | 16 µg/mL | 16 µg/mL | –
25 | > 320 µg/mL | CC(C)c1csc(CCc2ccn3c(=O)c(/C=C/C(=O)O)c(N4CCCCC4)nc3c2)n1 | 4 µg/mL | 0.5 µg/mL | – | 8 µg/mL | 4 µg/mL | –
26 | > 320 µg/mL | CC(C)c1csc(CCc2ccn3c(=O)c(/C=C/C(=O)O)c(N4CCCCC4CO)nc3c2)n1 (stereo not drawn) | 64 µg/mL | 8 µg/mL | – | 64 µg/mL | 64 µg/mL | –
27 | > 320 µg/mL | CC(C)c1csc(CCc2ccn3c(=O)c(/C=C/C(=O)O)c(N4CCC(CO)CC4)nc3c2)n1 | 8 µg/mL | 1 µg/mL | – | 16 µg/mL | 16 µg/mL | –
28 | > 320 µg/mL | CCCC(CC)Nc1nc2cc(CCc3nc(C(C)C)cs3)ccn2c(=O)c1/C=C/C(=O)O (stereo not drawn) | 16 µg/mL | 2 µg/mL | – | 32 µg/mL | 32 µg/mL | –
29 | > 320 µg/mL | CC(C)c1csc(CCc2ccn3c(=O)c(C#CC(=O)O)c(N4CCOCC4)nc3c2)n1 | 16 µg/mL | 2 µg/mL | – | 16 µg/mL | 8 µg/mL | –
30 | > 320 µg/mL | CCCNc1nc2cc(CCc3nc(C(C)C)cs3)ccn2c(=O)c1/C=C/C(=O)O | >32 µg/mL | 8 µg/mL | – | 32 µg/mL | >32 µg/mL | –
31 | > 320 µg/mL | CC(C)c1csc(CCc2ccn3c(=O)c(/C=C/C(=O)O)c(NCCc4ccc(F)cc4)nc3c2)n1 | >32 µg/mL | 8 µg/mL | – | >32 µg/mL | – | >32 µg/mL
